From ChEMBL document CHEMBL4396973, “Design and development of a series of borocycles as selective, covalent kallikrein 5 inhibitors” (Bioorg Med Chem Lett, 2019)
Calls of active or inactive are those of the source. The rule behind the calls is not given here.

How the values were obtained:
[1] = Solubility of the compound in Britton-Robinson buffer at pH 4 measured after 24 hrs; type: physicochemical
Method in brief: (§1)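 Solubility was measured in Britton-Robinson buffers spanning pH 2 to pH 8. Readings were taken after 12 h and 24 h and reported in mg/mL.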

[2] = biological target: T1, Kallikrein-5 (Homo sapiens, UniProt Q9Y337); test: Inhibition of human recombinant 6His-Q-FLAG-tagged KLK5 expressed in baculovirus infected Sf9 insect cells using (Tos-Gly-Pro-Arg)2[R110].2TFA as substrate measured at 30 secs interval for 5 mins by FLINT assay
T1 sequence (Q9Y337 whole entry): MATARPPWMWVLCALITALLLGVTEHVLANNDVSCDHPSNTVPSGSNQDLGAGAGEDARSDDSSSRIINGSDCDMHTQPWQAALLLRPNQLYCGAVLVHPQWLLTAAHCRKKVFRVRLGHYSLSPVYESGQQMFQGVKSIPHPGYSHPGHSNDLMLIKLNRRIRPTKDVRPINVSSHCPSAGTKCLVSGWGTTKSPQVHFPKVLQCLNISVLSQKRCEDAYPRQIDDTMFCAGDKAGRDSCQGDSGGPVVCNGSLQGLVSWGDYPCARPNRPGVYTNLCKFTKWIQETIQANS
Method in brief: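 Standard KLK5 assay format. Its theoretical tight-binding limit corresponds to pIC50 8.4.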

[3] = biological target: Kallikrein-5 (Homo sapiens) (UniProt Q9Y337); test: Covalent reversible inhibition of human recombinant 6His-Q-FLAG-tagged KLK5 expressed in baculovirus infected Sf9 insect cells assessed as dissociation half life
Method in brief: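 Jump-dilution experiment used to follow dissociation from KLK5. The apparent off-rate constant (K-off, per min) and dissociation half-life (T1/2) were derived from it.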

[4] = biological target: T1, Kallikrein-5; test: Inhibition of human recombinant 6His-Q-FLAG-tagged KLK5 expressed in baculovirus infected Sf9 insect cells using (Tos-Gly-Pro-Arg)2[R110].2TFA as substrate measured at 30 secs interval for 5 mins using 1 x 10'10M enzyme by FLINT assay
[5] = biological target: T2, Kallikrein-14 (Homo sapiens, UniProt Q9P0G3); test: Inhibition of recombinant human C-terminal 10-His-tagged KLK14 (Q19 to M248 residues) expressed in mouse NS0 cells using BOC-VPR-AMC as substrate incubated for 40 mins by FLINT assay
T2 sequence (Q9P0G3 whole entry): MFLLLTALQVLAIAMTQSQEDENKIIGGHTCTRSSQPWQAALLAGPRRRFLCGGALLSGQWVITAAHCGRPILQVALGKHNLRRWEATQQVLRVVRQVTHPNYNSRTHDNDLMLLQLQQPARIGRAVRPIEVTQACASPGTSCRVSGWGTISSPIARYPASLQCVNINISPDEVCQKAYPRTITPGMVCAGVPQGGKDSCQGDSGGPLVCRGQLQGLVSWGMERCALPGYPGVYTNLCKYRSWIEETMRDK

[6] = Solubility of the compound in Britton-Robinson buffer at pH 6 measured after 12 hrs; type: physicochemical; method in brief: as §1
[7] = Genotoxicity in Salmonella typhimurium TA100 in presence of rat S9 fraction by mini-Ames test; type: toxicity, subcellular; settings: salmonella enterica subsp. enterica serovar typhimurium
[8] = biological target: Plasma kallikrein (Homo sapiens, UniProt P03952); test: Inhibition of human C-terminal 6-His-tagged KLKB1 (G20-A638 residues) expressed in mouse NS0 cells using PFR-AMC as substrate incubated for 40 mins by FLINT assay
[9] = Genotoxicity in Salmonella typhimurium TA1537 in absence of rat S9 fraction by mini-Ames test; type: toxicity; settings: salmonella enterica subsp. enterica serovar typhimurium
[10] = biological target: Kallikrein-1 (Homo sapiens, UniProt P06870); test: Inhibition of human recombinant N-terminal His-tagged and enterokinase cleavage site-fused KLK1 (19 to 262 residues) expressed in baculovirus infected Sf9 insect cells using R110 labelled GSK3162232A as substrate measured at 30 secs interval for 5 mins by FLINT assay
[11] = biological target: T3, Kallikrein-8 (Homo sapiens, UniProt O60259); test: Inhibition of recombinant human C-terminal 10-His-tagged KLK8 (Gln29 to Gly260 residues) expressed in mouse NS0 cells using BOC-VPR-AMC as substrate incubated for 40 mins by FLINT assay
T3 sequence (O60259 whole entry): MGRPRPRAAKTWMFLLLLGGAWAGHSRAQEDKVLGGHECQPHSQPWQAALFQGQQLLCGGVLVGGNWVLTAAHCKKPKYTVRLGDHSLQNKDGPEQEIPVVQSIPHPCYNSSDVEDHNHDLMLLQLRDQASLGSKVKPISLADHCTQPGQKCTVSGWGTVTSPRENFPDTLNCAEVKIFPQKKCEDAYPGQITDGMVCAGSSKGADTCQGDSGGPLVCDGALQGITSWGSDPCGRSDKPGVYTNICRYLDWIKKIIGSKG

[12] = Genotoxicity in Salmonella typhimurium TA100 in absence of rat S9 fraction by mini-Ames test; type: toxicity; settings: salmonella enterica subsp. enterica serovar typhimurium
[13] = biological target: Urokinase-type plasminogen activator (Homo sapiens, UniProt P00749); test: Inhibition of recombinant human C-terminal 10-His-tagged urokinase (M1 to L431 residues) expressed in mouse NS0 cells using Z-GGR-AMC as substrate incubated for 40 mins by FLINT assay
[14] = Half life of the compound in Britton-Robinson buffer at pH 4 to 10 at 0.05 mg/ml; type: physicochemical
[15] = biological target: Coagulation factor X (Homo sapiens, UniProt P00742); test: Inhibition of recombinant human C-terminal 10-His-tagged factor Xa (L24 to K488 residues) expressed in baculovirus infected Sf21 insect cells using Mca-RPKPVE-Nval-WRK(Dnp)-NH2 as substrate incubated for 40 mins by FLINT assay
[16] = Genotoxicity in Salmonella typhimurium TA98 in presence of rat S9 fraction by mini-Ames test; type: toxicity, subcellular; settings: salmonella enterica subsp. enterica serovar typhimurium
[17] = Light absorbance of the compound in methanol under UV light irradiation at 290 nm
Method in brief: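 Compound dissolved in methanol. UV absorbance was examined across the range above 290 nm as a screen for light-mediated skin toxicity risk.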

[18] = Genotoxicity in Salmonella typhimurium TA1537 in presence of rat S9 fraction by mini-Ames test; type: toxicity, subcellular; settings: salmonella enterica subsp. enterica serovar typhimurium
[19] = Genotoxicity in Salmonella typhimurium TA98 in absence of rat S9 fraction by mini-Ames test; type: toxicity; settings: salmonella enterica subsp. enterica serovar typhimurium
[20] = Genotoxicity in Salmonella typhimurium TA1535 in presence of rat S9 fraction by mini-Ames test; type: toxicity, subcellular; settings: salmonella enterica subsp. enterica serovar typhimurium
[21] = biological target: Prothrombin (Homo sapiens, UniProt P00734); test: Inhibition of human recombinant C-terminal 10-His-tagged thrombin (M1 to E622 residues) expressed in mouse NS0 cells using BOC-VPR-AMC as substrate incubated for 40 mins by FLINT assay
[22] = Genotoxicity in Salmonella typhimurium TA1535 in absence of rat S9 fraction by mini-Ames test; type: toxicity; settings: salmonella enterica subsp. enterica serovar typhimurium

solubility at 24 h [1]: > 9000 µg/mL
IC50 [2]: 5.01 nM
T1/2 [3]: 1.17 h
IC50 [4]: < 0.316 nM
IC50 [5]: 31.6 nM
solubility at 12 h [6]: 3200 µg/mL
IC50 [8]: 20 nM
IC50 [10]: 251 nM
IC50 [11]: 6.31 nM
IC50 [13]: 7940 nM
half-life at 0.05 mg/ml [14]: > 1000 h
IC50 [15]: 398 nM
IC50 [21]: 1260 nM
Compound: Cl.N=C(N)c1ccc([C@H]2Cc3ccc(C(F)(F)F)cc3B(O)O2)cc1OCc1cccnc1
Activity [7]: Non-Toxic
Activity [9]: Non-Toxic
Activity [12]: Non-Toxic
Activity [16]: Non-Toxic
Activity [17]: inactive
Activity [18]: Non-Toxic
Activity [19]: Non-Toxic
Activity [20]: Non-Toxic
Activity [22]: Non-Toxic
